ChEMBL document CHEMBL3108749, “Discovery of a non-estrogenic irreversible inhibitor of 17β-hydroxysteroid dehydrogenase type 1 from 3-substituted-16β-(m-carbamoylbenzyl)-estradiol derivatives” (J Med Chem, 2014)
Each block holds one compound with its values, some of them ahead of it. Activity calls are given as the source filed them. No cut-off for these calls is given here.

Assays:
[1] = target: T1, 17-beta-hydroxysteroid dehydrogenase type 1 (Homo sapiens) (UniProt P14061); assay: Inhibition of 17-beta HSD1 in human T47D cells assessed as transformation of [14C]E1 to [14C]E2 at 0.1 uM after 24 hrs by thin layer chromatography; format: cell-based
T1 sequence (whole entry): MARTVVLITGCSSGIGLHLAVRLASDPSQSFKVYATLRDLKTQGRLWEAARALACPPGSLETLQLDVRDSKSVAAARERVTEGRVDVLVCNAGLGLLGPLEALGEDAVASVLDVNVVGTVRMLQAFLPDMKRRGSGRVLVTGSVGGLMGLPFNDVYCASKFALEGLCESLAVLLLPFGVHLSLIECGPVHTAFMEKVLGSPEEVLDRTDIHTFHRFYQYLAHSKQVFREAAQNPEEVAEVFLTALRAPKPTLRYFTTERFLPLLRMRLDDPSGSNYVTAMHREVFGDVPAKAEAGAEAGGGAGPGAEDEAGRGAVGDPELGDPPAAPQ
Summary of the method: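 T-47D cells (endogenous 17β-HSD1) are seeded at 3000 cells/well in RPMI with insulin (50 ng/mL) and 5% charcoal-stripped FBS. After 24 h, compound (from EtOH stock, 0.1 μM final) is added with [14C]-E1 (60 nM) for 24 h. Steroids are extracted into diethyl ether, separated by silica TLC (toluene/acetone 4:1) and quantified. Mean ± SD of ≥2 independent experiments in triplicate.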

T47D [2] = assay: Cytotoxicity against human estrogen-starved estrogen-sensitive T47D cells assessed as cell growth at 0.1 uM after 7 days by MTS assay relative to control; format: functional; conditions: 168 h, read-out: Activity
Summary of the method: (§1)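 MCF-7 (DMEM-F12) or T-47D (RPMI) cells are kept in medium with insulin (50 ng/mL) and 5% dextran-coated charcoal-treated FBS, seeded at 3000 cells/well. After 48 h, medium is replaced with medium containing compound, renewed every two days, and cells grow seven days. Growth is read by CellTiter 96 aqueous (MTS) assay as % proliferation vs basal control (0%). Scored −/+/++/+++ bands.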

T47D [3] = assay: Cytotoxicity against human estrogen-starved estrogen-sensitive T47D cells assessed as cell growth at 1 uM after 7 days by MTS assay relative to control; format: functional; conditions: 168 h, read-out: Activity; summary of the method: as §1
[4] = target: T2, 17-beta-hydroxysteroid dehydrogenase type 1 (Homo sapiens, UniProt P14061); assay: Inhibition of 17-beta HSD1 in human T47D cells assessed as transformation of [14C]E1 to [14C]E2 after 24 hrs by thin layer chromatography; format: cell-based
T2 sequence (P14061 whole entry): T1 sequence (whole entry)
Summary of the method: (§2)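 Intact T-47D cells in RPMI with insulin (50 ng/mL) and 5% dextran-charcoal-treated FBS. After 24 h, inhibitor (from EtOH stock) added at 0.1 or 1 μM for screening or 1 nM–10 μM for IC50, with [14C]-E1 (60 nM), for 24 h. Ether extraction, TLC (toluene/acetone 4:1). IC50 = concentration halving E1→E2 conversion; triplicates, at least two experiments.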

[5] = target: T2, 17-beta-hydroxysteroid dehydrogenase type 1; assay: Inhibition of 17-beta HSD1 in human T47D cells; format: cell-based; summary of the method: as §2
MCF7 [6] = assay: Cytotoxicity against human estrogen-starved estrogen-sensitive MCF7 cells assessed as cell growth at 0.1 uM after 7 days by MTS assay relative to control; format: functional; conditions: MCF7, 168 h, read-out: Activity; summary of the method: as §1
[7] = target: T3, 17-beta-hydroxysteroid dehydrogenase type 2 (Homo sapiens) (UniProt P37059); assay: Inhibition of 17-beta HSD2 (unknown origin) transfected in HEK293 cells using [14C]E2 as substrate at 10 uM; format: cell-based
T3 sequence (whole entry): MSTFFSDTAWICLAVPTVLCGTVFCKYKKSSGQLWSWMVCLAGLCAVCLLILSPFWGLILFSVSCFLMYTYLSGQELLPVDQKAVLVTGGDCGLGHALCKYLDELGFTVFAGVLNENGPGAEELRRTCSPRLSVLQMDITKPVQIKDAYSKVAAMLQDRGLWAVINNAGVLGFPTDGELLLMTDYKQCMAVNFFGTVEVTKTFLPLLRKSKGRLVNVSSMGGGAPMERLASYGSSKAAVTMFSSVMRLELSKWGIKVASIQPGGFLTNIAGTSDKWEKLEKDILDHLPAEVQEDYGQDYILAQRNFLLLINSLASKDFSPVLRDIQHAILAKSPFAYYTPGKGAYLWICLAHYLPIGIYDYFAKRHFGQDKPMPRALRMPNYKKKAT
Summary of the method: (§3)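 Stably transfected HEK-293 cells in stripped-serum MEM with G418 and insulin, seeded 48 h. Then treated with compound in DMSO (<0.5% final) plus 60 nM substrate: [14C]-E2 for 17β-HSD2, [14C]-E1 for 17β-HSD7 and 17β-HSD12. Stopped at 12–25% substrate conversion; ether extraction, TLC, radiolabel quantification; triplicates, at least two experiments.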

Cytochrome P450 3A4 = Cytochrome P450 3A4 (Homo sapiens, UniProt P08684); assay: Inhibition of CYP3A4 (unknown origin) by fluorescence assay; format: ADME
Summary of the method: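 Commercial CYP3A4 kit with dibenzylfluorescein as substrate, read by fluorescence of its enzymatic product. Compound dissolved in DMSO/acetonitrile (5:95). IC50 from means of at least two experiments in triplicate.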

MCF7 [8] = assay: Cytotoxicity against human estrogen-starved estrogen-sensitive MCF7 cells assessed as cell growth at 1 uM after 7 days by MTS assay relative to control; format: functional; conditions: MCF7, 168 h, read-out: Activity; summary of the method: as §1
[9] = target: T4, Very-long-chain 3-oxoacyl-CoA reductase (Homo sapiens) (UniProt Q53GQ0); assay: Inhibition of 17-beta HSD12 (unknown origin) transfected in HEK293 cells using [14C]E1 as substrate at 10 uM; format: cell-based; summary of the method: as §3
T4 sequence (whole entry): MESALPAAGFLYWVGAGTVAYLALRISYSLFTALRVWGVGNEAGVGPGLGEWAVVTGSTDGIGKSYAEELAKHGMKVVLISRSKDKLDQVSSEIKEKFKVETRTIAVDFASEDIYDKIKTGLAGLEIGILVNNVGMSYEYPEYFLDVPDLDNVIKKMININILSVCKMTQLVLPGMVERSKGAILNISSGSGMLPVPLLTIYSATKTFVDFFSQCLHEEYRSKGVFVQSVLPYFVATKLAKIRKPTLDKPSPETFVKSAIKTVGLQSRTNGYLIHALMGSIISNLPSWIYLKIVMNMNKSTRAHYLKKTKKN

[10] = target: T1, 17-beta-hydroxysteroid dehydrogenase type 1 (Homo sapiens); assay: Irreversible inhibition of 17-beta HSD1 (unknown origin) using [14C]E1 as substrate at 0.1 to 0.5 uM after 45 mins by thin layer chromatography
Summary of the method: (§4)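 Purified 17β-HSD1 in buffer (100 mM Tris, 20% glycerol, 0.2 mg/mL BSA, 2 mM EDTA) with 1 mM NADPH, preincubated at 37 °C with inhibitor (0, 100 or 500 nM), with or without unlabeled E1 (500 nM), over varying times. Then diluted 1:20 with [14C]-E1 (60 nM final), 45 min at 37 °C. Ether extraction, TLC, radiolabel quantification; activity as % of initial; triplicate.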

[11] = target: T1, 17-beta-hydroxysteroid dehydrogenase type 1 (Homo sapiens); assay: Inhibition of 17-beta HSD1 (unknown origin) using [14C]E1 as substrate at 0.1 to 0.5 uM by thin layer chromatography; conditions: TDE = time-dependent effect; summary of the method: as §4
[12] = target: T1, 17-beta-hydroxysteroid dehydrogenase type 1 (Homo sapiens); assay: Competitive inhibition of 17-beta HSD1 (unknown origin) using [14C]E1/E1 as substrate assessed as transformation of [14C]E1 to [14C]E2 at 0.1 to 0.5 uM after 45 mins by thin layer chromatography; summary of the method: as §4
[13] = target: T5, 3-keto-steroid reductase/17-beta-hydroxysteroid dehydrogenase 7 (Homo sapiens) (UniProt P56937); assay: Inhibition of 17-beta HSD7 (unknown origin) transfected in HEK293 cells using [14C]E1 as substrate at 10 uM; format: cell-based; summary of the method: as §3
T5 sequence (whole entry): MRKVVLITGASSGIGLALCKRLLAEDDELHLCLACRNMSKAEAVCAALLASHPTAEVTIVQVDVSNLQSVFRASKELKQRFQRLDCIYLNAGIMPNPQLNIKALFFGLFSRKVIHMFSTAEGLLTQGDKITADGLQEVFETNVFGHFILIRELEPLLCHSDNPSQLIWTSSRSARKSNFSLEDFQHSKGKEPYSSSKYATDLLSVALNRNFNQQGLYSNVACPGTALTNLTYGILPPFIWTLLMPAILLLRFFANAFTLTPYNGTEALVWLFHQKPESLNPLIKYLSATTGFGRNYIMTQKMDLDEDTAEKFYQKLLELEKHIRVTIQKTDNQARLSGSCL

Sequence of Cytochrome P450 3A4 (P08684 whole entry): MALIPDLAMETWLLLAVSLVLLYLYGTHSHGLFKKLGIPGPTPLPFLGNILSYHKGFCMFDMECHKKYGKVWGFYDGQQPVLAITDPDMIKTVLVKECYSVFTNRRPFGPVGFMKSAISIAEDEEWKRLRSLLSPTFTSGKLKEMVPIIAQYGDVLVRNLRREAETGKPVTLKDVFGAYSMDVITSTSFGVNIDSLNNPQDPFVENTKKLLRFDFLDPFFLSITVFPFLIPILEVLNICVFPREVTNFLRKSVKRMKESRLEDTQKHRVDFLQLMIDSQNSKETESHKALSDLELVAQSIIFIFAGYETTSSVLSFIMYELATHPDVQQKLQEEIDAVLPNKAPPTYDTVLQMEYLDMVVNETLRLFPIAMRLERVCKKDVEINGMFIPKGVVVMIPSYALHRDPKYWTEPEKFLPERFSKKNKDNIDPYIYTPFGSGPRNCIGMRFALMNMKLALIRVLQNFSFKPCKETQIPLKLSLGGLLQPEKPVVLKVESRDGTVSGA

inhibition [1]: 41%
IC50 [4]: 153 nM
SMILES: C[C@]12CC[C@@H]3c4ccc(CCCBr)cc4CC[C@H]3[C@@H]1C[C@H](Cc1cccc(C(N)=O)c1)[C@@H]2O
percent proliferation above basal control at 0.1 µM (T47D [2]): 0%
% proliferation above basal control (0% = control) at 1 µM (T47D [3]): 0%

SMILES: C[C@]12CC[C@@H]3c4ccc(OCCBr)cc4CC[C@H]3[C@@H]1C[C@H](Cc1cccc(C(N)=O)c1)[C@@H]2O
inhibition [1]: 37%
percent proliferation above basal control at 0.1 µM (T47D [2]): 0%
% proliferation above basal control (0% = control) at 1 µM (T47D [3]): 0%
IC50 [4]: 172 nM

SMILES: C[C@]12CC[C@@H]3c4ccc(CCBr)cc4CC[C@H]3[C@@H]1C[C@H](Cc1cccc(C(N)=O)c1)[C@@H]2O
IC50 [5]: 97 nM
percent proliferation above basal control at 0.1 µM (MCF7 [6]): 0%
inhibition [7]: 7%
IC50 (Cytochrome P450 3A4): 3.9 µM
percent proliferation above basal control at 1 µM (MCF7 [8]): 0%
inhibition [9]: 34%
inhibition [10]: Active
inhibition [11]: tde
inhibition [12]: Active
inhibition [13]: 9%
